Assay [1] relates to Staphylococcus aureus. Put plainly: Decrease in delta toxin levels in Staphylococcus aureus USA300 at subinhibitory concentrations after 24 hrs by RP-HPLC/ESI- MS. In kind it is functional, organism-based. The essentials:
(§1)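 Antibiotic at a subinhibitory concentration was added at inoculation (1:100 from precultures) into 1 ml tryptic soy broth and shaken 24 h at 200 rpm. Peptides in culture filtrates were quantified by RP-HPLC/ESI-MS in triplicate. Each concentration started at 1/10 of the published MIC and was adjusted to give minimal growth effect, judged by OD600.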

Assay [2] relates to Staphylococcus aureus. Kind of assay: Decrease in PSMbeta1 levels in Staphylococcus aureus USA300 at subinhibitory concentration after 24 hrs by RP-HPLC/ESI-MS. It is filed as functional, organism-based. An outline of the steps:
(§2)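 Antibiotic was added at inoculation (1:100 from preculture) into tryptic soy broth, with an antibiotic-free control, and shaken at 200 rpm for 24 h. Sub-inhibitory levels started at 1/10 of published MICs and were adjusted to give minimal growth effect, with growth tracked by OD600. PSMs in culture filtrates were quantified in triplicate by RP-HPLC/ESI-MS and reported as mean ± SD.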

Assay [3] has as its system Staphylococcus aureus. Put plainly: Decrease in delta toxin levels in Staphylococcus aureus Sanger 252 at subinhibitory concentrations after 24 hrs by RP-HPLC/ESI- MS. In kind it is functional, organism-based. An outline of the steps:
as §1

Assay [4] relates to Staphylococcus aureus. Put plainly: Decrease in PSMbeta1 levels in Staphylococcus aureus Sanger 252 at subinhibitory concentrations after 24 hrs by RP-HPLC/ESI- MS. It is filed as functional, organism-based. The essentials: as §2
The test system of assay [5] is Staphylococcus aureus. Put plainly: Antimicrobial activity against community-associated methicillin-resistant Staphylococcus aureus USA300. It is filed as functional.
Assay [6] has as its system Staphylococcus aureus. Kind of assay: Antimicrobial activity against community-associated methicillin-resistant Staphylococcus aureus Sanger 252. In kind it is functional.
Assay [7] addresses T1, Accessory gene regulator protein A (Staphylococcus aureus) (UniProt P0A0I7).
T1 sequence (whole entry): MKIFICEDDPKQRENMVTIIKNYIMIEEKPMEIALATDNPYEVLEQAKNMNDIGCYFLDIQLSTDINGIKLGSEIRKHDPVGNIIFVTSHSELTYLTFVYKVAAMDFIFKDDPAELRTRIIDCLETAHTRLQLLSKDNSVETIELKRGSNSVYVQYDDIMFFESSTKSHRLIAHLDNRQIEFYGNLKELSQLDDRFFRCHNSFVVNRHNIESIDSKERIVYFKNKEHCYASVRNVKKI
Put plainly: Activity of Quorum sensing agr in community-associated methicillin-resistant Staphylococcus aureus USA300 assessed as PSMbeta expression after 8 hrs by qRT-PCR. An outline of the steps:
(§3)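 LAC (USA300) was grown 8 h in shaken 125-ml flasks with antibiotic at a subinhibitory concentration. psmα and psmβ transcripts were quantified by qRT-PCR, with gyrB transcript as control, in parallel with RNAIII as the agr read-out. Run in triplicate; means ± SD.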

The target in assay [8] is T1, Accessory gene regulator protein A (Staphylococcus aureus). Kind of assay: Activity of Quorum sensing agr in community-associated methicillin-resistant Staphylococcus aureus USA300 assessed as PSMalpha expression after 8 hrs by qRT-PCR. The essentials:
as §3

Assay [9] relates to Staphylococcus aureus. Put plainly: Increase in PSMalpha levels in Staphylococcus aureus USA300 at subinhibitory concentrations after 24 hrs by RP-HPLC/ESI- MS. It is filed as functional, organism-based. The essentials:
as §2

Assay [10] relates to Staphylococcus aureus. Kind of assay: Decrease in PSMalpha levels in Staphylococcus aureus USA300 at subinhibitory concentration after 24 hrs by RP-HPLC/ESI-MS. In kind it is functional, organism-based. The essentials: as §1
In assay [11] the test system is Staphylococcus aureus. Kind of assay: Decrease in PSMalpha levels in Staphylococcus aureus Sanger 252 at subinhibitory concentrations after 24 hrs by RP-HPLC/ESI- MS. It is filed as functional, organism-based. An outline of the steps:
as §2

Assay [12] deals with Staphylococcus aureus. Put plainly: Increase in PSMalpha levels in Staphylococcus aureus Sanger 252 at subinhibitory concentrations after 24 hrs by RP-HPLC/ESI- MS. It is filed as functional, organism-based. The essentials:
as §1

From ChEMBL document CHEMBL1671748, “Subinhibitory concentrations of protein synthesis-inhibiting antibiotics promote increased expression of the agr virulence regulator and production of phenol-soluble modulin cytolysins in community-associated methicillin-resistant Staphylococcus aureus” (2010) come the findings set out here.

SMILES strings stand for the structures. Converted amounts (≈) assume the structure as drawn. The source made the active and inactive calls. No cut-off for these calls is given here.

For the compound `CN[C@H](CC(C)C)C(=O)N[C@H]1C(=O)N[C@@H](CC(N)=O)C(=O)N[C@H]2C(=O)N[C@H]3C(=O)N[C@H](C(=O)N[C@H](C(=O)O)c4cc(O)cc(O)c4-c4cc3ccc4O)[C@H](O)c3ccc(c(Cl)c3)Oc3cc2cc(c3O[C@@H]2O[C@H](CO)[C@@H](O)[C@H](O)[C@H]2O[C@H]2C[C@](C)(N)[C@H](O)[C@H](C)O2)Oc2ccc(cc2Cl)[C@H]1O`, the outcome in [1] and in assay [3] was inactive. Besides, the result in assay [2] and in assay [4] was Active.

Take `O=C(O)c1cn(C2CC2)c2cc(N3CCNCC3)c(F)cc2c1=O` [CIPROFLOXACIN]: the MIC is 2 µg/mL (≈ 6.04 µM) in assay [5] and above 16 µg/mL in [6]. Besides, the result in assay [1] and in assay [3] was inactive. Besides, the result in assay [2] and in [4] was Active.

As to `CCC[C@@H]1C[C@@H](C(=O)N[C@@H]([C@H]2O[C@H](SC)[C@H](O)[C@@H](O)[C@H]2O)[C@H](C)Cl)N(C)C1` [CLINDAMYCIN], the result in assay [7], in assay [2], in assay [8], in [4] and in [9] was Active. Further, the results for the MIC in assay [5] and in assay [6] were 0.12 µg/mL (≈ 0.282 µM) and above 4 µg/mL, respectively. Besides, the outcome in assay [1] and in assay [3] was inactive.

Regarding `CC[C@H]1OC(=O)[C@H](C)[C@@H](O[C@H]2C[C@@](C)(OC)[C@@H](O)[C@H](C)O2)[C@H](C)[C@@H](O[C@@H]2O[C@H](C)C[C@H](N(C)C)[C@H]2O)[C@](C)(O)C[C@@H](C)C(=O)[C@H](C)[C@@H](O)[C@]1(C)O` [ERYTHROMYCIN], the MIC in assay [5] and in assay [6] was above 8 µg/mL each time. Besides, the outcome in assay [1] and in assay [3] was inactive. The result in [2], in assay [4] and in assay [9] was Active.

For the compound `CC(=O)NC[C@H]1CN(c2ccc(N3CCOCC3)c(F)c2)C(=O)O1` [LINEZOLID], the outcome in assay [1] and in assay [3] was inactive. The outcome in assay [2], in assay [4] and in assay [9] was Active. In assay [6], this compound gave an MIC of 1 µg/mL (≈ 2.96 µM).

In the case of `C/C(=C\C(=O)OCCCCCCCCC(=O)O)C[C@@H]1OC[C@H](C[C@@H]2O[C@H]2[C@@H](C)[C@H](C)O)[C@@H](O)[C@H]1O` [MUPIROCIN], the MIC came out at 0.12 µg/mL (≈ 0.24 µM) in assay [5] and 0.25 µg/mL (≈ 0.499 µM) in assay [6]. Also, the outcome in assay [10] and in [1] was inactive. In addition, the result in assay [2], in [3], in [11] and in [4] was Active.

On to `Cc1onc(-c2ccccc2)c1C(=O)N[C@@H]1C(=O)N2[C@@H]1SC(C)(C)[C@@H]2C(=O)O` [OXACILLIN], for which the outcome in assay [7], in [3], in assay [12] and in [8] was inactive. In addition, the MIC in assay [5] and in assay [6] was above 16 µg/mL each time. In addition, the result in assay [10], in [1], in assay [2] and in [4] was Active.

Turning to `CO[C@H]1/C=C/O[C@@]2(C)Oc3c(C)c(O)c4c(O)c(c(/C=N/N5CCN(C)CC5)c(O)c4c3C2=O)NC(=O)/C(C)=C\C=C\[C@H](C)[C@H](O)[C@@H](C)[C@@H](O)[C@@H](C)[C@H](OC(C)=O)[C@@H]1C` [RIFAMPIN], the MIC in [5] and in assay [6] was 0.004 µg/mL (≈ 0.00486 µM) throughout. Further, the result in assay [1] and in [3] was inactive. For the same compound, the result in [2] and in assay [4] was Active.

For `Cc1cc(NS(=O)(=O)c2ccc(N)cc2)no1` [SULFAMETHOXAZOLE], the MIC in [5] and in assay [6] was 4.75 µg/mL (≈ 18.8 µM) in each case.

As for `CN(C)[C@@H]1C(O)=C(C(N)=O)C(=O)[C@@]2(O)C(O)=C3C(=O)c4c(O)cccc4[C@@](C)(O)[C@H]3C[C@@H]12` [TETRACYCLINE], the result in assay [7], in assay [2], in assay [8], in [4] and in [9] was Active. In addition, the minimal inhibitory concentration (MIC) in assay [5] and in assay [6] was 1 µg/mL (≈ 2.25 µM) throughout. The outcome in assay [1] and in assay [3] was inactive.

For the compound `COc1cc(Cc2cnc(N)nc2N)cc(OC)c1OC` [TRIMETHOPRIM], the MIC in assay [5] and in assay [6] was 0.25 µg/mL (≈ 0.861 µM) throughout.
